This is a sample that favours compounds with a hit; in the whole collection about 2.5% have one here.
SENP8 block-1 – blocks the human protease SENP8. actives 1.2% (n = 330,000). Q96LD8. purified SENP8, Z-RLRGG-aminoluciferin cleavage, luminescence. AID 2540. inhibition, % at 10 µM; in the data active = inhibition above about 50%
Target sequence (Q96LD8 whole entry, looked up): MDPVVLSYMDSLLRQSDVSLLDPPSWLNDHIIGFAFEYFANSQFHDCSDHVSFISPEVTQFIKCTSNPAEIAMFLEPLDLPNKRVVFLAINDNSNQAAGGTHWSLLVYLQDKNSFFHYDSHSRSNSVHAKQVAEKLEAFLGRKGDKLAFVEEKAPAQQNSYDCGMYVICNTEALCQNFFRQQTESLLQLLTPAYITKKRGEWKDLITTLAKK
SENP1 inh – blocks the human SENP1 SUMO protease catalytic domain; Q9P0U3; recombinant SENP1 catalytic domain, CyPet-SUMO1-YPet FRET cleavage; inhibition, % at 10 µM; actives 0.21% (n = 360,000); AID 624204;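 active = inhibition at least 30% at 10 µM, raw YFP signal under a set limit, fluorescence ratio 0.5 to 1.5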;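 note: 0% = enzyme with DMSO and 100% = no enzyme wells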
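System: Recombinant human SENP1 catalytic domain, His6-tagged | Incubation: Enzyme reaction for 50 min at room temperature, dark | Medium: Tris pH 8 with BME, BSA, NP40 and catalase | Also added: 25 nM SUMO1 FRET substrate | Compound: 10 µM single point, 0.5% DMSO | Measured by: FRET fluorescence in CFP and YFP emission channels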
SENP7 block – inhibitors of human SENP7 protease | recombinant SENP7, Z-RLRGG-aminoluciferin luminescence, 40 min | inhibition, % at 5 µM | actives 1.5% (n = 330,000) | Q9BQF6;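 active = inhibition above about 50% at the single test dose, limit read from the data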;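 note: plate controls were DMSO with enzyme for no effect and no enzyme buffer wells for full effect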
SENP6 inh – inhibitors of human SENP6 protease | Q9GZR1 | AID 2599 | actives 1.8% (n = 330,000) | Recombinant SENP6 catalytic domain, aminoluciferin luminescence | inhibition, % at 10 µM;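 active = inhibition above about 50% at the single tested dose, limit read from the data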;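 note: plate controls were DMSO wells with enzyme for no effect and DMSO wells lacking enzyme for full effect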
SENP8 block-2 – inhibitors of human SENP8 protease | inhibition, % at 20 µM | recombinant SENP8, Nedd8 substrate fluorescence | Q96LD8 | actives 0.64% (n = 360,000) | AID 602440; in the data active = inhibition mostly above about 40%, no sharp cut-off; inactive = mostly below about 27%
Starred values were filed as active, the others as inactive; . = no result given.

SMILES	SENP8 block-1	SENP1 inh	SENP7 block	SENP6 inh	SENP8 block-2
O=C(N=C1c2ccccc2CN1c1ccc(F)c(Cl)c1)c1cccnc1Cl	62*	.	61*	66*	.
CC[n+]1c(/C=C/c2ccc(N(C)C)cc2)ccc2ccccc21	.	13	.	.	47*
Cc1ccc(S(=O)(=O)N2CC3C(=O)C[C@@H](c4ccccc4)N(S(=O)(=O)c4ccc(CCCOCCOCCNC(=O)OC(C)(C)C)cc4)C3CC2c2ccccc2)cc1 (stereo not given in full)	.	-6	.	.	24
NC(=O)C1CCCN(C(=O)c2ccc(NC(=O)c3cccs3)cc2)C1 (stereo not given)	-14	1	-6	-6	12
CC(=O)Oc1ccc(Oc2ccc(-c3noc(C)n3)cc2)cc1	-6	0	-3	-5	12
O=C(N/N=C/c1ccc(N2CCOCC2)cc1)c1ccccn1	27	30	55*	56*	-83
CCOC(=O)c1nn(-c2ccccc2)c(=O)c2c(N)scc12	0	11	-4	2	55*
Cc1ccc(/C=C2\SC(=S)N(CC3CCCO3)C2=O)o1 (stereo not given)	6	-35	7	8	34
COc1cccc(/C=N/Nc2ccc([N+](=O)[O-])cn2)c1O	84*	-27	98*	90*	-28
CCC(C)[C@H](NC(=O)N1CCC(C)CC1)C(=O)OC (stereo not given in full)	0	1	3	-2	18
COc1ccccc1CNC(=O)[C@H](C)NC(=O)C1CCN(C(=O)[C@@H](N)Cc2ccccc2)CC1	3	1	-4	-19	18
O=C1c2ccccc2C(=O)c2cc(N3CCCCC3)ccc21	.	95*	.	.	44*
O=C1C(c2c(O)[nH]c3ccccc23)=Nc2ccccc21	3	-2	-9	6	21
COc1cc(CC(=O)N2c3ccccc3N=C(c3ccccc3)C2C(=O)NCc2ccccc2)cc(OC)c1 (stereo not given)	.	6	.	.	0
COc1cccc(-c2nc(-c3ccc(Br)o3)no2)c1	72*	0	84*	85*	10
O=[N+]([O-])c1cccc(-c2nc3ccc([N+](=O)[O-])cc3[nH]2)c1	94*	1	93*	99*	15
CC1CCN(c2cc(N3CCC(C)CC3)c([N+](=O)[O-])cc2/C=C(\C#N)c2nn(-c3ccccc3)c(N)c2C#N)CC1	3	9	12	9	60*
Cn1c(Cl)nc2ccccc21	2	2	-4	4	35
Cc1ccc2cccc(NC3OC(=O)c4ccccc43)c2n1 (stereo not given)	22	-23	36	51*	10
Cc1ccc(N=Nc2c(N)[nH]n3c(=O)cc(-c4ccccc4)nc23)cc1	4	3	2	1	74*
CCc1ccc(/C=C/C(=O)C2C(=O)c3ccccc3C2=O)cc1	-11	7	15	-1	50*
C/C(=N\Nc1ccc(S(N)(=O)=O)cc1[N+](=O)[O-])c1ccccc1O	-10	1	-1	-22	39
Cc1ccc(C(C)C)c(OCc2nn(CC(=O)c3ccc(OC(F)F)cc3)c3[n+]2CCCCC3)c1	-13	67*	4	-36	11
CCN=c1scc(-c2ccccc2)n1/N=C/c1ccccn1	46	-31	52*	63*	-20
Cc1[nH]c2ccccc2c1N=Nc1ccc(F)cc1	-8	4	-6	15	47*
SMILES	SENP8 block-1	SENP1 inh	SENP7 block	SENP6 inh	SENP8 block-2
C(=NNc1nnn(Cc2ccccc2)n1)c1ccccc1	.	-1	.	.	12
O=C(COc1ccccc1[N+](=O)[O-])N/N=C/c1cccc(OC(=O)c2ccc3c(c2)OCO3)c1	42	2	77*	71*	10
Cc1nn2cc(-c3cccc(Cl)c3)cnc2c1Cl	20	0	71*	-1	21
COc1ccc(-c2noc(COc3ccc4c(c3)OCO4)n2)cc1	-16	-21	5	-37	-168
C=CCN1C(=O)/C(=C2\SC(N3CCOCC3)=NC2=O)c2cc(Br)ccc21	-13	3	-9	-8	41*
CCCCOc1ccc(OCCCC)c2c1NC1(N2)C(=O)N(C(C)=O)c2ccccc21	-1	45*	4	3	23
